The target of data set [1] is E3 ubiquitin-protein ligase Mdm2 (Mus musculus) (UniProt P23804). Briefly: In-vivo inhibition of MDM2 in BomTac:NMRI-Foxn1^nu mouse xenografted with human SJSA-1 cells assessed as induction of TP53 protein accumulation at 100 mg/kg, po administered as single dose and measured after 6 to 24 hrs by mesoscale assay. It counts as functional, organism-based. As to conditions: time 6-24 hrs. In outline:
(§1)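 In NMRI nude mice with established subcutaneous SJSA-1 tumors, a single oral 100 mg/kg dose was compared with vehicle. Tumors collected at 6 h and 24 h post-dose were analysed for protein biomarkers by Meso-Scale assay.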
(In xenograft studies the graft and the host belong to different species.)

Data set [2] in a line: AUC (0 to 24 hrs) in NMRI mouse at 50 mg/kg, po. The data set is classed as ADME, organism-based. The arrangement: time < 24 hr, route oral, dose 50 mg/kg. The note with it: in vivo. In outline: (§2)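 Non-tumor-bearing female NMRI nude mice were given a single dose by one of two routes. The iv arm received 5 mg/kg as a bolus in 25% HP-B-CD. The po arm received 50 mg/kg in 0.5% Natrosol (pH 7-8, NaOH titrated). Both used 10 ml/kg. Plasma levels were measured by LC/MS/MS, n=3 per dose group. Parameters came from non-compartmental analysis, with AUC0-24h by linear trapezoidal interpolation.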

In data set [3] the target is E3 ubiquitin-protein ligase Mdm2 (Mus musculus) (UniProt P23804). Briefly: In-vivo inhibition of MDM2 in BomTac:NMRI-Foxn1^nu mouse xenografted with human SJSA-1 cells assessed as induction of cleaved CASPASE3 protein accumulation at 100 mg/kg, po administered as single dose and measured after 6 to 24 hrs by immunohistochemical analysis. The data set is classed as functional, organism-based. As to conditions: time 6-24 hrs. The gist of the method: (§3)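 SJSA-1 tumor-bearing NMRI nude mice received one oral dose of 100 mg/kg. Tumors were harvested at 6 h and 24 h. Sections were stained by immunohistochemistry for CDKN1a, TP53 and cleaved CASPASE3.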

Data set [4] can be described thus: Cmax in NMRI mouse at 50 mg/kg, po. The data set is classed as ADME, organism-based. Details: route oral, dose 50 mg/kg. The note with it: in vivo. In outline: as §2
Data set [5] has as its system SK-OV-3. Briefly: Antiproliferative activity against human SK-OV-3 cells expression p53 mutant incubated for 3 days by Alamar Blue dye based assay. The data set is classed as functional, cell-based. As to conditions: SK-OV-3, 72 h. The gist of the method:
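p53-mutant SK-OV-3 cells were used in a growth/proliferation assay, with compounds tested up to 25 μM.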
In general terms: Alamar Blue is a resazurin reagent that responds to reducing activity.

The target of data set [6] is E3 ubiquitin-protein ligase Mdm2 (Mus musculus) (UniProt P23804). Briefly: In-vivo inhibition of MDM2 in BomTac:NMRI-Foxn1^nu mouse xenografted with human SJSA-1 cells assessed as induction of CDKN1a mRNA expression at 100 mg/kg, po administered as single dose and measured after 6 to 24 hrs by q-RT-PCR analysis. It counts as functional, organism-based. As to conditions: time 6-24 hrs, TDE = time-dependent effect. The gist of the method:
(§4)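 Established subcutaneous SJSA-1 xenografts in NMRI nude mice were dosed once orally at 100 mg/kg, or with vehicle. Tumors were harvested 6 h and 24 h after dosing. TP53 target-gene mRNA was quantified by q-RT-PCR.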

Data set [7] relates to SJSA-1. Briefly: Antiproliferative activity against human SJSA-1 cells expression wild type p53 incubated for 3 days by Alamar Blue dye based assay. The note with it: SJSA-1, 72 h. The data set is classed as functional, cell-based.
The test system of data set [8] is SJSA-1. The data set can be described thus: Antitumor activity against human SJSA-1 cells xenografted in BomTac:NMRI-Foxn1^nu mouse assessed as induction of tumor regression at 100 mg/kg, po administered as single dose and measured up to 13 days. The data set is classed as functional, organism-based. The note with it: time day <=13. The gist of the method: (§5)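 NMRI nude mice bearing established subcutaneous SJSA-1 osteosarcoma tumors received oral treatment, with a vehicle control group. There were 8 animals per group. Median tumor volume and median body weight change (% of initial) were tracked.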

Data set [9] has as its target E3 ubiquitin-protein ligase Mdm2 (Mus musculus) (UniProt P23804). Briefly: In-vivo inhibition of MDM2 in BomTac:NMRI-Foxn1^nu mouse xenografted with human SJSA-1 cells assessed as induction of BBC3 mRNA expression at 100 mg/kg, po administered as single dose and measured after 6 to 24 hrs by q-RT-PCR analysis. The data set is classed as functional, organism-based. The note with it: time 6-24 hrs, TDE = time-dependent effect. The gist of the method:
as §4

Data set [10] is described as follows: Volume of distribution at steady state in NMRI mouse at 5 mg/kg, iv. The note with it: in vivo, read-out: Vdss. The data set is classed as ADME, organism-based. The gist of the method: as §2
Data set [11] is described as follows: Clearance in NMRI mouse at 5 mg/kg, iv. It counts as ADME, organism-based. As to conditions: in vivo. In outline:
as §2

Data set [12] has as its target E3 ubiquitin-protein ligase Mdm2 (Mus musculus) (UniProt P23804). Briefly: In-vivo inhibition of MDM2 in BomTac:NMRI-Foxn1^nu mouse xenografted with human SJSA-1 cells assessed as induction of CDKN1a protein accumulation at 100 mg/kg, po administered as single dose and measured after 6 to 24 hrs by immunohistochemical analysis. The data set is classed as functional, organism-based. The note with it: time 6-24 hrs. The gist of the method:
as §3

The target is the same in data set [13]. The data set can be described thus: In-vivo inhibition of MDM2 in BomTac:NMRI-Foxn1^nu mouse xenografted with human SJSA-1 cells assessed as induction of MDM2 protein accumulation at 100 mg/kg, po administered as single dose and measured after 6 to 24 hrs by mesoscale assay. It counts as functional, organism-based. As to conditions: time 6-24 hrs. In outline:
as §1

Data set [14] has the same target. Briefly: In-vivo inhibition of MDM2 in BomTac:NMRI-Foxn1^nu mouse xenografted with human SJSA-1 cells assessed as induction of TP53 protein accumulation at 100 mg/kg, po administered as single dose and measured after 6 to 24 hrs by immunohistochemical analysis. The data set is classed as functional, organism-based. As to conditions: time 6-24 hrs. The gist of the method:
as §3

The subject of data set [15] is SJSA-1. Briefly: Antitumor activity against human SJSA-1 cells xenografted in BomTac:NMRI-Foxn1^nu mouse assessed as induction of tumor regression at 25 mg/kg, po dosed daily for 13 days. It counts as functional, organism-based. As to conditions: time 13.0 day. In outline:
as §5

Data set [16] deals with E3 ubiquitin-protein ligase Mdm2 (Mus musculus) (UniProt P23804). The data set can be described thus: In-vivo inhibition of MDM2 in BomTac:NMRI-Foxn1^nu mouse xenografted with human SJSA-1 cells assessed as induction of cleaved caspse-3 protein accumulation at 100 mg/kg, po administered as single dose and measured after 6 to 24 hrs by mesoscale assay. The data set is classed as functional, organism-based. As to conditions: time 6-24 hrs. The gist of the method:
as §1

For data set [17] the target is unchanged. The data set can be described thus: In-vivo inhibition of MDM2 in BomTac:NMRI-Foxn1^nu mouse xenografted with human SJSA-1 cells assessed as induction of MDM2 mRNA expression at 100 mg/kg, po administered as single dose and measured after 6 to 24 hrs by q-RT-PCR analysis. The data set is classed as functional, organism-based. The note with it: time 6-24 hrs, TDE = time-dependent effect. In outline:
as §4

The structures appear in SMILES notation. Activity calls are given as the source filed them. The calls are words filed in the database; no cut-off is given here.

Chain of E3 ubiquitin-protein ligase Mdm2 (Mus musculus) (P23804 whole entry): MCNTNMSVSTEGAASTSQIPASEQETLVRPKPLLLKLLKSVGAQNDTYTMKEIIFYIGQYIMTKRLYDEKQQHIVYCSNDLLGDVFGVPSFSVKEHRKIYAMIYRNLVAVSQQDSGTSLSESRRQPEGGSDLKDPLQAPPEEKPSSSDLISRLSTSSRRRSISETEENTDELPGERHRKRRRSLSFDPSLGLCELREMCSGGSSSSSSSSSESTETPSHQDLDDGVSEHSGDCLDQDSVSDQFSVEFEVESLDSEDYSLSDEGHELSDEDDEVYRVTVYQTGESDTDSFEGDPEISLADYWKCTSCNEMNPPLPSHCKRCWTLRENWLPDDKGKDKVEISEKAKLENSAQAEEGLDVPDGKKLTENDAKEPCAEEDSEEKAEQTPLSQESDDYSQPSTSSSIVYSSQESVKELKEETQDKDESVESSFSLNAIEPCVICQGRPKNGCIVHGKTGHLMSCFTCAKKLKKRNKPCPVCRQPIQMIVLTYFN

Turning to `O=C(O)c1ccc([C@H]2C[C@H]3[C@@H](N2)[C@H](c2cccc(Cl)c2F)[C@]2(C(=O)Nc4cc(Cl)ccc42)N3CC2CC2)cc1`, the inhibition entry in [1], in data set [3], in data set [12], in data set [13], in [14] and in [16] was “Active” throughout. In addition, the AUC(0-t) (as a rule, the area under the concentration-time curve up to a stated or last time point) at 24 h in data set [2] was found to be 264 µM·h. Besides, the highest level in data set [4] (Cmax) was 21.3 µM. Moreover, the IC50 – broadly, the concentration that inhibits the measured activity by half – was greater than 25 µM in data set [5] and 471 nM in [7]. Also, the inhibition result in [6], in data set [9] and in [17] was “Tde” in each case. Moreover, the result in data set [8] and in data set [15] was Active. In data set [10], the Vd is 2.1 L/kg. In addition, the clearance (as a rule, the volume of plasma or blood freed of the substance per unit of time) in data set [11] stood at 7.1 mL/min/kg.

For the origin of these results see ChEMBL document CHEMBL4680091, “Discovery of Novel Spiro[3H-indole-3,2'-pyrrolidin]-2(1H)-one Compounds as Chemically Stable and Orally Active Inhibitors of the MDM2-p53 Interaction” (J Med Chem, 2016).
